ChEMBL document CHEMBL4028907, “Semisynthesis and Biological Evaluation of Xanthone Amphiphilics as Selective, Highly Potent Antifungal Agents to Combat Fungal Resistance” (J Med Chem, 2017)
Values after ≈ are worked out from the molar mass of the structure shown. Active and inactive are the calls of the source. The calls are words filed in the database; no cut-off is given here.

Key:
Fusarium solani [1] = test: Antifungal activity against Fusarium solani 52628 after 48 hrs by two fold serial dilution method; format: functional; conditions: Fusarium solani, 52628, 48 h
Summary of the method: (§1)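 Moulds grown on potato dextrose agar, 30 °C, 4 days; inoculum adjusted to about 5×10^3 CFU/mL. Two-fold serial dilutions in RPMI-1640 broth, 100 to 0.78 μg/mL final, mixed with equal volume of cell suspension; incubated 30 °C, 48 h. MIC = lowest concentration inhibiting growth, judged visually and by OD530.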

Aspergillus brasiliensis = test: Antifungal activity against Aspergillus brasiliensis TCC16404 after 48 hrs by two fold serial dilution method; format: functional; conditions: TCC16404, 48 h; summary of the method: as §1
Fusarium oxysporum [2] = test: Antifungal activity against Fusarium oxysporum MYA3461 after 48 hrs by two fold serial dilution method; format: functional; conditions: MYA3461, 48 h; summary of the method: as §1
Aspergillus fumigatus [3] = test: Antifungal activity against Aspergillus fumigatus TCC MYA3626 after 48 hrs by two fold serial dilution method; format: functional; conditions: TCC MYA3626, 48 h; summary of the method: as §1
Candida albicans [4] = test: Antifungal activity against Candida albicans DF1976R after 24 hrs by two fold serial dilution method; format: functional
Summary of the method: (§2)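 Candida grown on Sabouraud dextrose agar at 35 °C for 24 h, adjusted to ~5×10^3 CFU/mL. Two-fold dilutions from 100 to 0.78 μg/mL in Sabouraud dextrose broth, incubated at 35 °C for 24 h. MIC is the lowest concentration inhibiting growth by eye and by OD600. CLSI-based with minor modifications.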

Fusarium solani [5] = test: Antifungal activity against Fusarium solani MYA3636 after 48 hrs by two fold serial dilution method; format: functional; conditions: MYA3636, 48 h; summary of the method: as §1
Candida albicans [6] = test: Antifungal activity against Candida albicans ATCC11651 after 24 hrs by two fold serial dilution method; format: functional; conditions: ATCC11651, 24 h; summary of the method: as §2
Candida albicans [7] = test: Antifungal activity against Candida albicans ATCC90028 after 24 hrs by two fold serial dilution method; format: functional; conditions: ATCC90028, 24 h; summary of the method: as §2
Candida albicans [8] = test: Antifungal activity against Candida albicans ATCC24433 after 24 hrs by two fold serial dilution method; format: functional; conditions: ATCC24433, 24 h; summary of the method: as §2
Aspergillus flavus [9] = test: Antifungal activity against Aspergillus flavus TCC MYA3631 after 48 hrs by two fold serial dilution method; format: functional; conditions: TCC MYA3631, 48 h; summary of the method: as §1
Fusarium solani [10] = test: Antifungal activity against Fusarium solani 62877 after 48 hrs by two fold serial dilution method; format: functional; conditions: Fusarium solani, 62877, 48 h; summary of the method: as §1
Candida albicans [11] = test: Antifungal activity against Candida albicans ATCC 10231 after 24 hrs by two fold serial dilution method; format: functional; conditions: ATCC 10231, 24 h; summary of the method: as §2
Aspergillus flavus [12] = test: Antifungal activity against Aspergillus flavus TCC 204304 after 48 hrs by two fold serial dilution method; format: functional; conditions: TCC 204304, 48 h; summary of the method: as §1
Fusarium solani [13] = test: Antifungal activity against Fusarium solani 46492 after 48 hrs by two fold serial dilution method; format: functional; conditions: Fusarium solani, 46492, 48 h; summary of the method: as §1
Candida albicans [14] = test: Antifungal activity against drug resistant Candida albicans DF2672R after 24 hrs by two fold serial dilution method; format: functional; summary of the method: as §2
Aspergillus fumigatus [15] = test: Antifungal activity against Aspergillus fumigatus TCC 90906 after 48 hrs by two fold serial dilution method; format: functional; conditions: TCC 90906, 48 h; summary of the method: as §1
Fusarium oxysporum [16] = test: Antifungal activity against Fusarium oxysporum 64530 after 48 hrs by two fold serial dilution method; format: functional; conditions: Fusarium oxysporum, 64530, 48 h; summary of the method: as §1
Candida albicans [17] = test: Synergistic antifungal activity against drug resistant Candida albicans DF2672R after 24 hrs in presence of natamycin by checkerboard assay; format: functional
Summary of the method: (§3)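 Checkerboard combination of each compound with a second antifungal, following a previously reported procedure. FIC = MIC of A in combination/MIC of A alone + MIC of B in combination/MIC of B alone.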

Lipid bilayer [18] = test: Induction of membrane permiablization in calcein loaded DOPC/DOPE/PI large unilamellar vesicles assessed as calcein leakage at 1:8 compound to lipid ratio after 1 to 2 hrs by […] fluorescence assay relative to control
Summary of the method: (§4)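 LUVs (DOPC/DOPE/PI 2:1:1 with 15 wt % ergosterol, about 100 nm) made by film hydration and extrusion, loaded with 80 mM calcein in HEPES buffer pH 7.4. Free dye removed by G-50 column. Compound added in 0.5% DMF at 50 μM final phospholipid. Emission read at 520 nm (excitation 490 nm); leakage normalized to 1% Triton X-100.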

Candida albicans [19] = test: Synergistic antifungal activity against drug resistant Candida albicans DF2672R after 24 hrs in presence of miconazole by checkerboard assay; format: functional; summary of the method: as §3
[20] = Cytotoxicity against human corneal fibroblasts assessed as cell viability up to 100 uM after 4 hrs by LDH assay relative to control; format: cell-based, Corneal fibroblast; conditions: read-out: Activity
Summary of the method: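 LDH release assay on human corneal fibroblasts seeded at 10000 cells per well, exposed to a range of compound concentrations up to 100 μM. 1% Triton X-100 served as positive control and 0.5% DMSO as negative control; biological replicates.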

Candida albicans [21] = test: Induction of membrane permiablization in drug resistant Candida albicans DF2672R at 4 times MIC after 1 to 2 hrs by SYTOX green dye based spectrofluorometric assay; format: functional
Summary of the method: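 Overnight cultures washed and resuspended in PBS at OD600 0.2, then loaded with 0.3 μM SYTOX Green in the dark. After the signal stabilised, compound in PBS/DMF was added (final DMF 0.5%; 0.5% DMF as control). Fluorescence (ex 504/em 523 nm) followed continuously for 1–2 h; biological replicates.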

Candida albicans [22] = test: Fungicidal activity against drug resistant Candida albicans DF2672R after 0.5 to 24 hrs by time kill assay; format: functional
Summary of the method: (§5)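 Cells at 10^5–10^6 CFU/mL exposed to 1×, 2×, 4× or 8× MIC at 35 °C. Samples taken at 0.5, 1, 2, 4, 8 and 24 h, serially diluted in PBS and plated on SDA. CFU counted after 24 h at 35 °C; biological replicates.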

Lipid bilayer [23] = test: Induction of membrane permiablization in calcein loaded DOPC/DOPE/PI large unilamellar vesicles assessed as calcein leakage at 1:4 compound to lipid ratio after 1 to 2 hrs by fluorescence assay relative to control; summary of the method: as §4
Staphylococcus aureus [24] = test: Antibacterial activity against methicillin resistant Staphylococcus aureus DM9808R by two fold serial dilution method; format: functional
Summary of the method: (§6)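 Broth microdilution per CLSI guidelines with minor modifications, run in Mueller−Hinton broth; MIC is the lowest concentration giving no visible growth.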

Bacillus cereus = test: Antibacterial activity against Bacillus cereus ATCC11778 by two fold serial dilution method; format: functional
Summary of the method: (§7)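 Broth microdilution (CLSI, minor modifications) in Sabouraud dextrose, Mueller−Hinton or RPMI 1640 broth; two-fold serial dilutions of compound from stock to final 100 to 0.78 μg/mL. MIC taken as lowest concentration giving no visible growth.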

Candida albicans [25] = test: Synergistic antifungal activity against drug resistant Candida albicans DF2672R after 24 hrs in presence of amphotericin B by checkerboard assay; format: functional; summary of the method: as §3
Candida albicans [26] = test: Ratio of MIC against drug resistant Candida albicans DF2672R measured after 30 passages to MIC against drug resistant Candida albicans DF2672R measured before 30 passages by two fold serial dilution method; format: functional
Summary of the method: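 Serial passage: cells from duplicate tubes at 0.5× MIC adjusted to ~5×10^3 CFU/mL and used as the inoculum for the next broth microdilution MIC, 24 h at 35 °C. Repeated for 27–30 passages, with biological replicates.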

Candida albicans [27] = test: Synergistic antifungal activity against drug resistant Candida albicans DF2672R after 24 hrs in presence of terbinafine by checkerboard assay; format: functional; summary of the method: as §3
Pseudomonas aeruginosa = test: Antibacterial activity against Pseudomonas aeruginosa DM23155 by two fold serial dilution method; format: functional; summary of the method: as §7
Candida albicans [28] = test: Fungicidal activity against drug resistant Candida albicans DF2672R at 8 times MIC after 4 hrs by time kill assay relative to control; format: functional; summary of the method: as §5
Candida albicans [29] = test: Synergistic antifungal activity against drug resistant Candida albicans DF2672R after 24 hrs in presence of itraconazole by checkerboard assay; format: functional; summary of the method: as §3
[30] = Selectivity index, ratio of HC50 for New Zealand white rabbit RBC to MIC for Candida albicans ATCC 10231
Klebsiella pneumoniae = test: Antibacterial activity against Klebsiella pneumoniae DM4299 by two fold serial dilution method; format: functional; summary of the method: as §7
Candida albicans [31] = test: Synergistic antifungal activity against drug resistant Candida albicans DF2672R after 24 hrs in presence of posaconazole by checkerboard assay; format: functional; summary of the method: as §3
Staphylococcus aureus [32] = test: Antibacterial activity against methicillin resistant Staphylococcus aureus DM21455 by two fold serial dilution method; format: functional; summary of the method: as §6
Staphylococcus aureus [33] = test: Antibacterial activity against Staphylococcus aureus DM4001R by two fold serial dilution method; format: functional; summary of the method: as §7

For `CC[C@H](C)C[C@H](C)CCCCCCCCC(=O)N[C@H]1C[C@@H](O)[C@@H](NCCN)NC(=O)[C@@H]2[C@@H](O)CCN2C(=O)[C@H]([C@H](O)CCN)NC(=O)[C@H]([C@H](O)[C@@H](O)c2ccc(O)cc2)NC(=O)[C@@H]2C[C@@H](O)CN2C(=O)[C@H]([C@@H](C)O)NC1=O` [CASPOFUNGIN], the MIC (Fusarium solani [1]) was > 50 µg/mL, the MIC (Aspergillus brasiliensis) was > 50 µg/mL and the MIC (Fusarium oxysporum [2]) was > 50 µg/mL. The MIC (Aspergillus fumigatus [3]) was > 50 µg/mL, the MIC (Candida albicans [4]) was 0.2 µg/mL (≈ 0.183 µM) and the MIC (Fusarium solani [5]) was > 50 µg/mL. The MIC (Candida albicans [6]) was 0.2 µg/mL (≈ 0.183 µM), the MIC (Candida albicans [7]) was 0.1 µg/mL (≈ 0.0915 µM) and the MIC (Candida albicans [8]) was 0.2 µg/mL (≈ 0.183 µM). For the same compound, the MIC (Aspergillus flavus [9]) was > 50 µg/mL, the MIC (Fusarium solani [10]) was > 50 µg/mL and the MIC (Candida albicans [11]) was 0.1 µg/mL (≈ 0.0915 µM). For the same compound, the MIC (Aspergillus flavus [12]) was > 50 µg/mL, the MIC (Fusarium solani [13]) was > 50 µg/mL and the MIC (Candida albicans [14]) was 0.2 µg/mL (≈ 0.183 µM). For the same compound, the MIC (Aspergillus fumigatus [15]) was > 50 µg/mL and the MIC (Fusarium oxysporum [16]) was > 50 µg/mL.
For `CCCCN(CCCC)CC(O)COc1cc2oc3cc(OCC(O)CN(CCCC)CCCC)c(OC)c(CC=C(C)C)c3c(=O)c2c(O)c1CC=C(C)C` (centres undefined), the “fractional inhibitory concentration index (FICI)” value (Candida albicans [17]) was 0.91, the MIC (Fusarium solani [1]) was 6.25 µg/mL (≈ 8 µM) and the Activity (Lipid bilayer [18]) was 25.8%. For the same compound, the MIC (Aspergillus brasiliensis) was 3.13 µg/mL (≈ 4.01 µM), the “fractional inhibitory concentration index (FICI)” value (Candida albicans [19]) was 0.81 and the MIC (Fusarium oxysporum [2]) was 3.13 µg/mL (≈ 4.01 µM). For the same compound, the viability at 4 h [20] was > 99%, the Activity (Candida albicans [21]) was “Active” and the Activity (Candida albicans [22]) was “Dose-dependent effect”. For the same compound, the Activity (Lipid bilayer [23]) was 55.4%, the MIC (Aspergillus fumigatus [3]) was 6.25 µg/mL (≈ 8 µM) and the MIC (Staphylococcus aureus [24]) was > 50 µg/mL. The MIC (Bacillus cereus) was > 50 µg/mL, the “fractional inhibitory concentration index (FICI)” value (Candida albicans [25]) was 0.64 and the MIC (Candida albicans [4]) was 3.13 µg/mL (≈ 4.01 µM). For the same compound, the Ratio (Candida albicans [26]) was 2, the MIC (Fusarium solani [5]) was 3.13 µg/mL (≈ 4.01 µM) and the “fractional inhibitory concentration index (FICI)” value (Candida albicans [27]) was 0.29. The MIC (Candida albicans [6]) was 3.13 µg/mL (≈ 4.01 µM), the MIC (Candida albicans [7]) was 3.13 µg/mL (≈ 4.01 µM) and the MIC (Candida albicans [8]) was 3.13 µg/mL (≈ 4.01 µM). For the same compound, the MIC (Pseudomonas aeruginosa) was > 50 µg/mL, the Activity (Candida albicans [28]) was 99.9% and the “fractional inhibitory concentration index (FICI)” value (Candida albicans [29]) was 0.63. The MIC (Aspergillus flavus [9]) was 12.5 µg/mL (≈ 16 µM), the Selectivity Index [30] was > 128 and the MIC (Fusarium solani [10]) was 6.25 µg/mL (≈ 8 µM). The MIC (Candida albicans [11]) was 3.13 µg/mL (≈ 4.01 µM), the MIC (Klebsiella pneumoniae) was > 50 µg/mL and the “fractional inhibitory concentration index (FICI)” value (Candida albicans [31]) was 0.91. For the same compound, the MIC (Staphylococcus aureus [32]) was > 50 µg/mL, the MIC (Aspergillus flavus [12]) was 12.5 µg/mL (≈ 16 µM) and the MIC (Fusarium solani [13]) was 6.25 µg/mL (≈ 8 µM). For the same compound, the MIC (Candida albicans [14]) was 3.13 µg/mL (≈ 4.01 µM), the MIC (Aspergillus fumigatus [15]) was 12.5 µg/mL (≈ 16 µM) and the MIC (Staphylococcus aureus [33]) was > 50 µg/mL. It also gave an MIC (Fusarium oxysporum [16]) of 6.25 µg/mL (≈ 8 µM).
